Screens (PubChem)
TNAP act DEA – human TNAP enzyme activators, primary screen, biochemical, luminescent, intermediate phosphate acceptor level; Alkaline phosphatase, tissue-nonspecific isozyme (Homo sapiens), P05186; purified TNAP, CDP-star luminescence, 100 mM DEA, 30 min; active compounds read high; scale: 0 levamisole-inhibited, 1 vehicle-only enzyme; activation factor at 20 µM; 64,000 tested, under 10 active; AID 813, 2007;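 active = activation factor of at least 2 at 20 µM, relative to controls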
Target sequence (P05186 whole entry, looked up): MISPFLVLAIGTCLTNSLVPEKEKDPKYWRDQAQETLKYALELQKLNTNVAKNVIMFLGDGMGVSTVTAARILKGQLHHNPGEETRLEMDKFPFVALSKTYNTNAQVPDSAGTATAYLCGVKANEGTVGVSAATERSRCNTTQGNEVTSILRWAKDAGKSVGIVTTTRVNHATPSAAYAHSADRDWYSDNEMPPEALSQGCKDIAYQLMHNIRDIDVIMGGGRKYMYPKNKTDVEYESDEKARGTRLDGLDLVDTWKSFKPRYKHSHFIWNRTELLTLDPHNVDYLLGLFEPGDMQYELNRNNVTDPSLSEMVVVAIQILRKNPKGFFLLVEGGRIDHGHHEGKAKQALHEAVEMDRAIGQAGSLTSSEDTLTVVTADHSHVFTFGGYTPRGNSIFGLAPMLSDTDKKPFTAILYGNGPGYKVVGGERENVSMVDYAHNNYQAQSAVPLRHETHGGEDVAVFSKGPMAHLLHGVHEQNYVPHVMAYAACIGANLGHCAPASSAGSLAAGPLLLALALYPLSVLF
S1P1 ag pot – S1P1 agonists and agonism potentiators, primary screen, cell-based, primary and confirmation screens, CRE-bla reporter | S1P1 CRE-bla cells, forskolin, beta-lactamase FRET, potentiator mode; S1P1 agonist co-added at EC20, 2 nM; 100% = saturating reference agonist, 0% = basal | activation, % at 9.5 µM | 56,000 tested, 0.57% active | AID 449, 2006;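 active = activation above a cutoff set at the mean activation of all tested compounds plus 3 SD, cut at about 54% in these data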;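 note: forskolin at 4 µM as EC80 and the EC20 agonist is SEW2871; 100% = SEW2871 at its EC100 plus forskolin at EC80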
M1 antag – antagonists of rat M1 muscarinic receptor | CHO-M1 cells, Fluo-4 calcium, ACh EC80 antagonist mode; active compounds read low | B-score at 10 µM | AID 628, 2007 | 64,000 tested, 3.4% active | Muscarinic acetylcholine receptor M1 (Rattus norvegicus), P08482;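 active = calcium fluorescence response, raw or row-and-column corrected B-score, differing from the plate sample mean either way at a set confidence level, mostly lower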
D1 mod – D1 CRE-luciferase signal change, two-sided – cell-based, HEK293 D1, dopamine EC30, D1 allosteric modulator project, primary screen | 58,000 tested, 5.9% active | AID 641, 2007 | B-score at 10 µM | dopamine EC30 potentiation; actives deviate in either direction | D(1A) dopamine receptor (Homo sapiens), P21728;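 active = luminescence count or its row- and column-corrected plate score outside the 99.7% band of the plate's sample wells, on either side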
S1P3 ag – human S1P3 receptor agonists, primary screen, cell-based, primary and confirmation, NFAT-BLA reporter; Sphingosine 1-phosphate receptor 3 (Homo sapiens), Q99500; S1P3 NFAT-BLA reporter cells, agonism, FRET ratio; relative to 1 µM S1P, basal subtracted; AID 373, 2006; 60,000 tested, 0.1% active; activation, % at 4.5 µM;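 active = activation above the screen-wide mean plus 3 SD, cut at about 4.5% in these data, passing the limit was not always enough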
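Assay system: stable CHO line with human S1P3, Gα16, NFAT-BLA reporter; Detection: FRET β-lactamase substrate fluorescence, excitation 405 nm, 460/535 nm emission ratio, background-subtracted; Read-out: percent activation versus median 1 µM S1P response, basal-subtracted, per plate; Incubation: cells plated overnight, compound 4 h 37 °C, substrate 2 h RT.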
M1 agonist – M1 muscarinic receptor agonists, primary screen, CHO-M1 cells, Fluo-4 calcium, agonist mode; Muscarinic acetylcholine receptor M1; Fluo-4 calcium fluorescence; active compounds read high; B-score at 10 µM; 64,000 tested, 3% active; AID 626, 2007;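 active = fluorescence rise, raw or as B-score row- and column-corrected plate score, outside the 99.7% band of its plate's samples, either direction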
M1 antag conf – rat M1 muscarinic receptor antagonists, confirmation, CHO cells, Fluo-4 calcium, duplicate; calcium response (max-min fluorescence) at 10 µM; shares compounds with M1 antag; AID 677, 2007; ACh EC80 antagonism; active compounds read low; 1,700 tested, 43% active;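 active = calcium response below the same-plate mean of wells given acetylcholine alone at its 80%-effect dose, minus 3 SD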;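 note: raw fluorescence intensity difference in arbitrary instrument units and not normalized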
mGluR4 antag – human mGluR4 response to M1 antagonist hits, M1 allosteric modulator project, cell-based, antagonist mode, secondary assay 1; 1,700 tested, 0.9% active; shares compounds with M1 antag; fluorescence response (max-min) at 10 µM; CHO-mGluR4 calcium flux, Fluo-4 fluorescence, glutamate EC80; active compounds read low;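 active = fluorescence response below the plate's average for near-maximal glutamate wells, less 3 SD of those wells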;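 note: raw unnormalized fluorescence span taken in the window right after glutamate addition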
An asterisk follows results filed as active; · = no result given. Compounds with a hit are over-represented: about 11% of the library has one in this group of screens.

SMILES	TNAP act DEA	S1P1 ag pot	M1 antag	D1 mod	S1P3 ag	M1 agonist	M1 antag conf	mGluR4 antag
CC(C)(C)n1nnnc1C(c1ccccc1)N1CCc2ccccc2C1 (stereo not given)	0.9	-4	-12*	-0.69	-1	0.0098	368*	211
COc1nc(N2CCCC2)nc(-n2cc(-c3ccccc3)nn2)n1	0.9	6	0.22	-0.035	-1	0.7	·	·
CCOC(=O)c1ccc2c(c1)nc(C1CCN(S(=O)(=O)c3cccs3)CC1)n2CC	0.9	8	-2.9*	-0.2	-2	1.8	474*	210
O=c1cc(C(F)F)oc2c1ccc1ccccc12	0.9	-18	0.38	0.97	-1	0.013	·	·
Cc1cc(C)nc(N2CCN(c3nc(C)cc(C)n3)CC2)n1	0.9	-18	-7.7*	-0.84	0	-0.26	719	217
COc1ccc(C(c2nnnn2Cc2ccc(F)cc2)N2CCN(c3ccc(OC)cc3)CC2)cc1 (stereo not given)	1	-26	-3.8*	-0.9	-1	0.8	661	168
COCC(C)n1c(C)cc(C(=O)COC(=O)c2c(NC(C)=O)sc(C)c2C)c1C (stereo not given)	0.9	-13	-0.38	1.6	-1	-0.61	·	·
COc1ccc(CCNS(=O)(=O)c2cccc3nsnc23)cc1OC	0.9	-21	0.48	2.3	0	0.36	·	·
CSc1nsc(SCc2ccc(F)cc2)n1	0.8	26	-0.032	0.78	0	0.56	·	·
C=CCn1c(N)c(C(=O)NCC2CCCO2)sc1=S (stereo not given)	0.9	-5	0.42	0.081	0	-0.018	·	·
Cc1cc(C(=O)N2CCN(C(c3ccccc3)c3ccccc3)CC2)on1	1	88*	-1.3*	·	0	-0.0029	361*	241
CCCn1nnnc1NCc1cccn1C	0.9	-12	0.59	-0.3	0	0.41	·	·
CC(=O)c1ccccc1OCC(O)CN1CCN(C(c2ccccc2)c2ccccc2)CC1 (stereo not given)	0.9	1	-7.9*	·	-1	1.2	133*	231
Cc1cc(C)c2c(CN3CCN(Cc4ccc5c(c4)OCO5)CC3)cc(=O)oc2c1	0.8	6	-10*	-0.02	-1	-0.2	61*	299
COc1ccc(CN(C(=O)c2ccco2)c2ccc(Br)cc2)cc1OC	0.9	-22	0.39	-0.31	-1	0.55	·	·
CS(=O)(=O)Nc1ccc(N2CCCCC2)c(Cl)c1	0.9	-6	-0.032	-0.44	0	0.39	·	·
CCOC(=O)N1CCN(C(=O)C(CC(C)C)NC(=O)C2CCCCC2)CC1 (stereo not given)	1	·	-0.56	·	·	0.24	·	·
CCOC(=O)N1CCC(n2c(SCC(=O)Nc3ccccc3OC)nc3ccccc3c2=O)CC1	1	·	-0.13	-0.25	·	1.8	·	·
Cc1c(C(=O)OCC(C)(C)CN(C)C)oc2ccccc12	0.9	-6	-5*	-2.2	0	-0.25	182*	233
CN(C)CCCOC(=O)Cc1ccc(Cl)cc1	0.9	-6	-2.3*	-0.19	-1	0.046	463	198
Cc1c(C(=O)OC(C)CCN(C)C)oc2ccccc12 (stereo not given)	1	8	-13*	-1.3	-1	-0.6	18*	261
